Reference: ChEMBL document CHEMBL1149895, “Steroids and flavonoids from Physalis alkekengi var. franchetii and their inhibitory effects on nitric oxide production” (J Nat Prod, 2008)

test system: RAW264.7; assay: Inhibition of LPS-induced nitric oxide production in mouse RAW264.7 cells assessed as nitrite formation; format: functional, cell-based
Summary of the method: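 RAW 264.7 cells in RPMI 1640 with 10% heat-inactivated FBS, penicillin and streptomycin, seeded at 1 × 10^5 cells/well and allowed to adhere 2 h at 37 °C in 5% CO2. LPS 1 µg/mL with or without compound (DMSO 0.2% v/v final) for 24 h. Supernatant nitrite read by Griess reagent against a 0–100 µM sodium nitrite line. Inhibition taken relative to LPS-only and untreated wells. Triplicate, mean ± SD of three independent experiments.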

`C[C@]12CCC(=O)C=C1CC[C@@H]1[C@@H]2[C@@H](O)C[C@@]2(C)[C@H]1CC[C@]2(O)C(=O)CO` [HYDROCORTISONE] was tested. Which IC50 did it give?
Its IC50 is 64.3 µM.

`C[C@]12C(=O)C[C@H](O)C=C1C=C[C@@H]1[C@@H]2CC[C@]2(O)C(=O)O[C@@]3(C)[C@H]4C[C@]5(C)[C@@H](CO[C@@]16O[C@@]32[C@H]5C6=O)C(=O)O4` [ISOPHYSALIN G] was tested. Which IC50 did it give?
The IC50 was 64 µM.

For `O=c1cc(-c2ccc(O)c(O)c2)oc2cc(O)cc(O)c12` [LUTEOLIN], which IC50 is on record?
The IC50 was 7.39 µM.

For `COc1cc(O)c2c(=O)c(O)c(-c3ccc(OC)c(O)c3)oc2c1` [OMBUINE], which IC50 is on record?
Its IC50 is 2.23 µM.

For `C=C1C(=O)O[C@@H]2C[C@@]1(C)[C@@H]1C(=O)[C@]3(O)O[C@]14[C@@]2(C)OC(=O)[C@@]4(O)CC[C@H]1[C@H]3[C@H](O)C=C2CC=CC(=O)[C@@]21C` [PHYSALIN A], which IC50 is on record?
The IC50 was 2.57 µM.

With `C[C@]12C(=O)C=CCC1=CC[C@@H]1[C@@H]2CC[C@]2(O)C(=O)O[C@@]3(C)[C@H]4C[C@]5(C)[C@@H](CO[C@@]16O[C@@]32[C@H]5C6=O)C(=O)O4` [PHYSALIN B] as the compound, how does the IC50 read?
Its IC50 is 0.84 µM.

For `C[C@@]12C[C@H]3OC(=O)[C@@H]1CO[C@]14O[C@]5([C@H]2C1=O)[C@@](O)(CC[C@H]1[C@H]4C[C@H]2O[C@]24CC=CC(=O)[C@]14C)C(=O)O[C@@]35C` [PHYSALIN F], which IC50 is on record?
The IC50 was 0.33 µM.

`CO[C@H]1C=C2C=C[C@@H]3[C@H](CC[C@]4(O)C(=O)O[C@@]5(C)[C@H]6C[C@](C)([C@H](C)C(=O)O6)[C@H]6[C@@]3(O)C(=O)O[C@@]654)[C@@]2(C)C(=O)C1` [PHYSALIN I] was tested. Which IC50 did it give?
The IC50 was 84 µM.

How did the IC50 turn out when `C[C@@H]1C(=O)O[C@@H]2C[C@@]1(C)[C@@H]1C(=O)[C@]3(O)O[C@]14[C@@]2(C)OC(=O)[C@@]4(O)CC[C@H]1[C@H]3[C@H](O)C=C2CC=CC(=O)[C@@]21C` [PHYSALIN O] was run?
Its IC50 is 17.1 µM.

`C[C@]12C(=O)C[C@@H](O)CC1=CC[C@@H]1[C@@H]2CC[C@]2(O)C(=O)O[C@@]3(C)[C@H]4C[C@]5(C)[C@@H](CO[C@@]16O[C@@]32[C@H]5C6=O)C(=O)O4` [PHYSALIN Y] was tested. Which IC50 did it give?
Its IC50 is 79.2 µM.

`C[C@]12C(=O)C[C@@H](O)C=C1C=C[C@@H]1[C@@H]2CC[C@]2(O)C(=O)O[C@@]3(C)[C@H]4C[C@]5(C)[C@@H](CO[C@@]16O[C@@]32[C@H]5C6=O)C(=O)O4` [PHYSALIN Z] was tested. Which IC50 did it give?
Its IC50 is 75.7 µM.
